Results taken from ChEMBL document CHEMBL5576114, “Inhibition of DXR in the MEP pathway with lipophilic N-alkoxyaryl FR900098 analogs” (RSC Med Chem, 2024).
pIC50: −log10 of the molar value. Values after ≈ are worked out from the molar mass of the structure shown.

Assays:
[1] = test system: Plasmodium falciparum; test: Antiplasmodial activity against Plasmodium falciparum 3D7 assessed as reduction in parasite growth by measuring DNA content after 3 days by PicoGreen staining based FLUOstar omega microplate reader analysis; type: functional, organism-based; settings: 3D7, 72 h
Summary of the method: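 Asynchronous cultures in 2% hematocrit, RPMI-1640 complete medium with 0.5% Albumax, under 5% O2/5% CO2/90% N2 at 37 °C. Diluted to 0.5% parasitemia, inhibitors 1.2 nM to 492.4 µM added at start. Growth read after 3 days as DNA content by PicoGreen fluorescence (485/528 nm). IC50 from 4-parameter nonlinear regression; technical duplicate, biological triplicate.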

[2] = test system: Mycobacterium tuberculosis; test: Antibacterial activity against Mycobacterium tuberculosis H37Rv assessed as reduction in bacterial growth incubated for 2 weeks by macroscopic plate reader analysis; type: functional; settings: 336 h
Summary of the method: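 H37Rv grown in 7H9 broth with 0.08% NaCl, 0.4% glucose, 0.05% casitone and 0.05% tyloxapol, then diluted 1:500. Compounds were made as 20 mg/mL DMSO stocks and run as eleven 2-fold serial dilutions. Plates were held 2 weeks at 37 °C and MIC99 was read macroscopically. Three independent measurements.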

[3] = target: T1, 1-deoxy-D-xylulose 5-phosphate reductoisomerase, apicoplastic (Plasmodium falciparum (isolate 3D7)) (UniProt Q8IKG4); test: Inhibition of Plasmodium falciparum DXR expressed in Escherichia coli BL21 CodonPlus (DE3)-RIL cells assessed as remaining activity using DOXP as substrate at 100 uM in presence of NADPH by UV-visible spectrophotometry relative to control
T1 sequence (whole entry): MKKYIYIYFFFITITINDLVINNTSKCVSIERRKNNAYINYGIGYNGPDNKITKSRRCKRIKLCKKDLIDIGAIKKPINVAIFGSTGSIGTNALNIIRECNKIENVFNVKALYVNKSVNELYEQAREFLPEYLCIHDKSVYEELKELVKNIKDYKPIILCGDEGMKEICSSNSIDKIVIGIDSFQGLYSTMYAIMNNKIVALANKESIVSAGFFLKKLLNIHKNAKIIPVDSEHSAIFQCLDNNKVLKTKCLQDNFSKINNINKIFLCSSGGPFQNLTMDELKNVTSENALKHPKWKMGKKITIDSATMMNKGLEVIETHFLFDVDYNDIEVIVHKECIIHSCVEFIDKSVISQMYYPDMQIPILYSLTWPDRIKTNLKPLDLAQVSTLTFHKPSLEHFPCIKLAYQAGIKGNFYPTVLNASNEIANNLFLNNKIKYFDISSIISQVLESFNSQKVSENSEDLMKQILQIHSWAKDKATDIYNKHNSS
Summary of the method: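 Recombinant His-tagged PfDXR purified by TALON affinity. Assay at 37 °C in 100 mM Tris pH 7.8, 25 mM MgCl2, 0.86 µM enzyme, 150 µM NADPH; reaction started with 144 µM DOXP. NADPH oxidation followed at 340 nm. Single inhibitor concentration 100 µM, given as percent remaining activity; technical duplicates.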

[4] = target: T2, 1-deoxy-D-xylulose 5-phosphate reductoisomerase (Mycobacterium tuberculosis) (UniProt P9WNS1); test: Inhibition of Mycobacterium tuberculosis DXR expressed in Escherichia coli BL21 CodonPlus (DE3)-RIL cells assessed as remaining activity using DOXP as substrate at 100 uM in presence of NADPH by UV-visible spectrophotometry relative to control
T2 sequence (whole entry): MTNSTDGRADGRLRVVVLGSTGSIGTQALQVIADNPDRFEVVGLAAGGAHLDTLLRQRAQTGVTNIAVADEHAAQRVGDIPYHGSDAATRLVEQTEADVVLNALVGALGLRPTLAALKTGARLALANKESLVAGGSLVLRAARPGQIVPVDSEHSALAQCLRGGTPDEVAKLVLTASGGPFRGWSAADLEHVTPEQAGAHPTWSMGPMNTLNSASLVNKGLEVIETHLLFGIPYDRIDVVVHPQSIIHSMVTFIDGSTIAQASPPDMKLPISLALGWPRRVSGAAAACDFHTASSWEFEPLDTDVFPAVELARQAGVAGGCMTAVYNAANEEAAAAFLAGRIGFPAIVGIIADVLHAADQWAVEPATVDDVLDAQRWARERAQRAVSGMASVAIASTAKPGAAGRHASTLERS
Summary of the method: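 Recombinant MtbDXR (pET101/D-TOPO in E. coli BL21 CodonPlus (DE3)-RIL, IMAC-purified) at 0.89 µM in 100 mM MES pH 6.5, 25 mM MgCl2, 150 µM NADPH, 47 µM DOXP, 37 °C. Inhibitor was tested at a single 100 µM. NADPH oxidation was followed at 340 nm, and percent remaining activity was reported. Technical duplicates.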

[5] = target: T1, 1-deoxy-D-xylulose 5-phosphate reductoisomerase, apicoplastic (Plasmodium falciparum (isolate 3D7)); test: Inhibition of Plasmodium falciparum DXR expressed in Escherichia coli BL21 CodonPlus (DE3)-RIL cells using DOXP as substrate at 100 uM in presence of NADPH by UV-visible spectrophotometry relative to control
Summary of the method: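 PfDXR single-point test at 100 µM inhibitor. Conditions: 0.86 µM IMAC-purified enzyme, 100 mM Tris pH 7.8, 25 mM MgCl2, 150 µM NADPH, 37 °C. Reaction was started with 144 µM DOXP, and NADPH oxidation was monitored at 340 nm. Percent remaining activity was reported; technical duplicates.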

[6] = target: T3, 1-deoxy-D-xylulose 5-phosphate reductoisomerase, apicoplastic (Plasmodium falciparum (isolate 3D7), UniProt Q8IKG4); test: Inhibition of Plasmodium falciparum DXR expressed in Escherichia coli BL21 CodonPlus (DE3)-RIL cells using DOXP as substrate in presence of NADPH by UV-visible spectrophotometry
T3 sequence (Q8IKG4 whole entry): T1 sequence (whole entry)

Compound | pIC50 [1] | MIC [2] [µM] | Activity [3] [%] | Activity [4] [%] | inhibition [5] [%] | pIC50 [6]
CC(=O)N(CCC(c1ccc(Cl)c(Cl)c1)P(=O)(OCOC(=O)C(C)(C)C)OCOC(=O)C(C)(C)C)OC(C)c1ccc(C(F)(F)F)cc1 (configuration not stated) | 4.62 | > 134 |  |  |  | 
CC(=O)N(CCC(c1ccc(Cl)c(Cl)c1)P(=O)(OCOC(=O)C(C)(C)C)OCOC(=O)C(C)(C)C)OC(C)c1ccc(Cl)cc1 (configuration not stated) | 4.52 | 13.3 (≈ 9.43 µg/mL) |  |  |  | 
CC(=O)N(CCC(c1ccc(Cl)c(Cl)c1)P(=O)(O)O)OCc1ccc(-c2ccccc2)cc1 (configuration not stated) | 4.06 | 23.1 (≈ 11.7 µg/mL) | 27 | 93.9 |  | 
CC(=O)N(CCC(c1ccc(Cl)c(Cl)c1)P(=O)(OCOC(=O)C(C)(C)C)OCOC(=O)C(C)(C)C)OCc1ccc(-c2ccccc2)cc1 (configuration not stated) | 5.06 | 17 (≈ 12.5 µg/mL) |  |  |  | 
CC(=O)N(CCC(c1ccc(Cl)c(Cl)c1)P(=O)(O)O)OCc1ccc(-c2ccc(C(C)C)cc2)cc1 (configuration not stated) | 4.42 | 45 (≈ 24.8 µg/mL) | 56.1 | 63.2 |  | 
CC(=O)N(CCC(c1ccc(Cl)c(Cl)c1)P(=O)(O)O)OC(C)c1ccccc1 (configuration not stated) | 5.44 | > 208 |  | 64.6 | > 90 | 4.77
CC(=O)N(CCC(c1ccc(Cl)c(Cl)c1)P(=O)(OCOC(=O)C(C)(C)C)OCOC(=O)C(C)(C)C)OCc1ccc(C(C)C)cc1 (configuration not stated) | 4.86 | 17.8 (≈ 12.5 µg/mL) |  |  |  | 
CC(=O)N(CCC(c1ccc(Cl)c(Cl)c1)P(=O)(OCOC(=O)C(C)(C)C)OCOC(=O)C(C)(C)C)OCc1ccc(Br)cc1 (configuration not stated) | 4.46 | 8.5 (≈ 6.29 µg/mL) |  |  |  | 
CC(=O)N(CCC(c1ccc(Cl)c(Cl)c1)P(=O)(O)O)OC(C)c1ccc(C(F)(F)F)cc1 (configuration not stated) | 4.10 | > 91 | 74.7 | 59.6 |  | 
CC(=O)N(CCC(c1ccc(Cl)c(Cl)c1)P(=O)(OCOC(=O)C(C)(C)C)OCOC(=O)C(C)(C)C)OC(C)c1ccc(F)cc1 (configuration not stated) | 4.67 | 6.6 (≈ 4.57 µg/mL) |  |  |  | 
CC(=O)N(CCC(c1ccc(Cl)c(Cl)c1)P(=O)(OCOC(=O)C(C)(C)C)OCOC(=O)C(C)(C)C)OC(C)c1ccccc1 (configuration not stated) | 5.28 | 3.9 (≈ 2.63 µg/mL) |  |  |  | 
CC(=O)N(CCC(c1ccc(Cl)c(Cl)c1)P(=O)(OCOC(=O)C(C)(C)C)OCOC(=O)C(C)(C)C)OC(C)c1ccc(C)cc1 (configuration not stated) | 4.50 | 18.2 (≈ 12.5 µg/mL) |  |  |  | 
CC(=O)N(CCC(c1ccc(Cl)c(Cl)c1)P(=O)(O)O)OCCCCc1ccccc1 (configuration not stated) | 4.20 | 3.1 (≈ 1.47 µg/mL) | 25.6 | 99.1 |  | 
